Laboratory results taken from ChEMBL document CHEMBL1131244, “New alkenyldiarylmethanes with enhanced potencies as anti-HIV agents which act as non-nucleoside reverse transcriptase inhibitors” (J Med Chem, 1998).
One block for each molecule: values may come before it.

Experiments:
[1] = target: Human immunodeficiency virus type 1 reverse transcriptase (Human immunodeficiency virus 1, UniProt Q72547); test: Inhibitory activity against human immunodeficiency virus (HIV) - 1 reverse transcriptase with rCdG as the template primer
Procedure, shortened: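 Reactions stopped with ice-cold 10% trichloroacetate, filtered through GF/C membrane, washed with ethanol, radiolabel counted by Cerenkov counting. AZTTP and nevirapine as positive controls; IC50 reported.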

CCRF-CEM [2] = test: The compound is evaluated for the cytotoxic concentration for the mock-infected CEM cells; assay type: functional; conditions: Homo sapiens
Procedure, shortened: (§1)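 XTT cytoprotection assay in CEM-SS cells infected with HIV-1 RF, with uninfected cultures for cytotoxicity, in presence of fetal calf serum. Data as percent of uninfected drug-free control. EC50 is 50% protection from cytopathicity; CC50 is 50% cell death in uninfected cells; TI = CC50/EC50. Triplicates on each of two sister plates, plate EC50s averaged. Confirmed by supernatant RT and p24.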

CEM-SS [3] = test: Inhibitory concentration for cytopathicity of HIV-1 RF in CEM-SS cells; NA means there was no observed inhibition of HIV-1 cytopathicity up to the cytotoxic concentration in uninfected cells.; assay type: functional, cell-based; procedure, shortened: as §1
CEM-SS [4] = test: Inhibitory concentration for cytopathicity of HIV-1 in CEM-SS cells; assay type: functional, cell-based; conditions: Homo sapiens; procedure, shortened: as §1
CEM-SS [5] = test: The compound is evaluated for the therapeutic index, which is the CC50 divided by the EC50.; assay type: functional; procedure, shortened: as §1
CEM-SS [6] = test: The compound is evaluated for the activity against HIV-1 NL4-3, Y188C mutation in reverse transcriptase in CEM-SS cells.
CCRF-CEM [7] = test: The compound is evaluated for the activity against HIV-1 IIIB, wild - type mutation in reverse transcriptase in CEM-CC cells.; assay type: functional, cell-based; conditions: Homo sapiens
Procedure, shortened: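 Resistant-virus panel in CEM-CC cells. Mutant isolates came from in vitro selection under various NNRTIs. More virus (higher MOI) was used than in the primary screening assays. The result is given as EC50 against each RT-mutant or wild-type isolate.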

[8] = The compound is evaluated for the inhibitory activity against HIV-1 ROJO, wild-type clinical isolate in PBMC cells.; assay type: functional, cell-based, Homo sapiens
CEM-SS [9] = test: The compound is evaluated for the activity against HIV-1 NL4-3, 4XAZT (AZT resistant) mutation in reverse transcriptase in CEM-SS cells.; assay type: functional, cell-based; conditions: Homo sapiens
Procedure, shortened: (§2)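 NL4-3-background virus carrying RT mutations, from site-directed mutagenesis or in vitro NNRTI selection, tested in CEM-SS cells. A higher MOI was used than in the primary screening assays. The result is given as EC50 against each mutant or wild-type virus.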

CEM-SS [10] = test: The compound is evaluated for the activity against HIV-1 NL4-3, Y181C mutation in reverse transcriptase in CEM-SS cells.
CEM-SS [11] = test: The compound is evaluated for the activity against HIV-1 NL4-3, V179D mutation in reverse transcriptase in CEM-SS cells.
CCRF-CEM [12] = test: The compound is evaluated for the activity against DPS ( Diphenyl sulfone resistant), Y181C mutation in reverse transcriptase in CEM-CC cells.; assay type: functional, cell-based; conditions: Homo sapiens
Procedure, shortened: (§3)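 Cytoprotection assay in CEM-CC cells against NNRTI-resistant HIV-1 isolates obtained by in vitro selection or site-directed mutagenesis, using a higher MOI than the original screening assays. EC50 determined; fold resistance relative to wild-type HIV-1 IIIB.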

CEM-SS [13] = test: The compound is evaluated for the activity against HIV-1 NL4-3, V108I mutation in reverse transcriptase in CEM-SS cells.
CEM-SS [14] = test: The compound is evaluated for the activity against HIV-1 NL4-3, L74V mutation in reverse transcriptase in CEM-SS cells.
[15] = target: Human immunodeficiency virus 1 nucleocapsid (Human immunodeficiency virus 1, UniProt Q76059); test: Inhibition of HIV-1 Nucleocapsid protein p7 (no inhibition at 25 uM)
CCRF-CEM [16] = test: The compound is evaluated for the activity against 3TC, M184I mutation in reverse transcriptase in CEM-CC cells.; assay type: functional, cell-based; conditions: Homo sapiens
CCRF-CEM [17] = test: The compound is evaluated for the activity against OC (Oxathiin carboxanilide resistant), L100I mutation in reverse transcriptase in CEM-CC cells.; assay type: functional, cell-based; conditions: Homo sapiens; procedure, shortened: as §3
Homo sapiens = organism: Homo sapiens; test: The compound is evaluated for the inhibitory activity against HIV-1 Ba-L, monocyte-tropic in Mono/Mac cells.; assay type: functional, cell-based
[18] = The compound is evaluated for the inhibitory activity against HIV-1, clade B in PBMC cells.; assay type: functional, cell-based, Homo sapiens
CEM-SS [19] = test: The compound is evaluated for the activity against HIV-1 NL4-3, K101E mutation in reverse transcriptase in CEM-SS cells.
CCRF-CEM [20] = test: The compound is evaluated for the activity against HEPT ((Hydroxyethoxy) methyl (phenylthio)thymine resistant), P236L mutation in reverse transcriptase in CEM-CC cells.; assay type: functional, cell-based; conditions: Homo sapiens; procedure, shortened: as §3
[21] = The compound is evaluated for the inhibitory activity against HIV-1, clade E in PBMC cells.; assay type: functional, cell-based, Homo sapiens
CEM-SS [22] = test: The compound is evaluated for the inhibitory activity against HIV-1 RF, wild-type laboratory adapted strain in CEM-SS.; assay type: functional, cell-based; conditions: Homo sapiens
Procedure, shortened: (§4)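 XTT cytoprotection assay in CEM-SS cells infected with HIV-1. EC50 is the concentration giving 50% protection from viral cytopathicity, relative to the uninfected drug-free control. Triplicates were averaged on each of two sister plates, and the two plate EC50s were averaged. Results were confirmed by supernatant RT and p24 levels.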

[23] = The compound is evaluated for the inhibitory activity against HIV-1, clade F in PBMC cells.; assay type: functional, cell-based, Homo sapiens
CEM-SS [24] = test: The compound is evaluated for the activity against HIV-1 NL4-3, wild - type mutation in reverse transcriptase in CEM-SS cells.; assay type: functional, cell-based; conditions: Homo sapiens; procedure, shortened: as §2
CEM-SS [25] = test: The compound is evaluated for the activity against HIV-1 NL4-3, 4XAZT/Y181C (AZT resistant) mutation in reverse transcriptase in CEM-SS cells.
CEM-SS [26] = test: The compound is evaluated for the inhibitory activity against HIV-1 IIIB, wild-type laboratory adapted strain in CEM-SS.; assay type: functional, cell-based; conditions: Homo sapiens; procedure, shortened: as §4
CCRF-CEM [27] = test: The compound is evaluated for the activity against cost, Y188H mutation in reverse transcriptase in CEM-CC cells.; assay type: functional, cell-based; conditions: Homo sapiens; procedure, shortened: as §3
CEM-SS [28] = test: The compound is evaluated for the activity against HIV-1 NL4-3, A98G mutation in reverse transcriptase in CEM-SS cells.
[29] = The compound is evaluated for the inhibitory activity against HIV-1, clade A in PBMC cells.; assay type: functional, cell-based, Homo sapiens
[30] = The compound is evaluated for the inhibitory activity against HIV-1, clade D in PBMC cells.; assay type: functional, cell-based, Homo sapiens
[31] = The compound is evaluated for the inhibitory activity against HIV-1 TEKI, wild-type clinical isolate in PBMC cells.; assay type: functional, cell-based, Homo sapiens
CCRF-CEM [32] = test: The compound is evaluated for the activity against TSAO/cost (costatolide resistant), K101E mutation in reverse transcriptase in CEM-CC cells.; assay type: functional, cell-based; conditions: Homo sapiens; procedure, shortened: as §3
CCRF-CEM [33] = test: The compound is evaluated for the activity against 129/cost (costatolide resistant), V108I mutation in reverse transcriptase in CEM-CC cells.; assay type: functional, cell-based; conditions: Homo sapiens, in the assay text read “K103N” for “V108I”; procedure, shortened: as §3
CCRF-CEM [34] = test: The compound is evaluated for the activity against thiazol (thiazolobenzimidazole resistant), T139I mutation in reverse transcriptase in CEM-CC cells.; assay type: functional, cell-based; conditions: Homo sapiens, in the assay text read “V108I” for “T139I”; procedure, shortened: as §3
[35] = target: Human immunodeficiency virus type 1 integrase (Human immunodeficiency virus 1, UniProt Q7ZJM1); test: The compound is evaluated for the inhibitory against HIV -1 integrase. NI indicates no inhibition at 100 uM conc.
CEM-SS [36] = test: The compound is evaluated for the activity against HIV-1 NL4-3, V106A mutation in reverse transcriptase in CEM-SS cells.
[37] = target: Human immunodeficiency virus type 1 protease (Human immunodeficiency virus 1, UniProt Q72874); test: The compound is evaluated for the inhibitory against HIV -1 protease, a 17% inhibition of HIV-1 protease was observed at a concentration of 100 uM
CEM-SS [38] = test: The compound is evaluated for the activity against HIV-1 NL4-3, K103N mutation in reverse transcriptase in CEM-SS cells.
CCRF-CEM [39] = test: The compound is evaluated for the activity against calo ( calanolide resistant), T139I mutation in reverse transcriptase in CEM-CC cells.; assay type: functional, cell-based; conditions: Homo sapiens; procedure, shortened: as §3
CEM-SS [40] = test: The compound is evaluated for the activity against HIV-1 NL4-3, 4XAZT/L100I (AZT resistant) mutation in reverse transcriptase in CEM-SS cells.
CEM-SS [41] = test: The compound is evaluated for the activity against HIV-1 NL4-3, L100I mutation in reverse transcriptase in CEM-SS cells.
[42] = The compound is evaluated for the inhibitory activity against HIV-1, clade C in PBMC cells.; assay type: functional, cell-based, Homo sapiens

IC50 [1]: > 100 µM
Compound: COC(=O)c1cc(C(=CCCCC(=O)O)c2cc(Cl)c(OC)c(C(=O)OC)c2)cc(Cl)c1OC
CC50 (CCRF-CEM [2]): 100 µM | EC50 (CEM-SS [3]): Not Active

Compound: COC(=O)c1cc(C(=CCCN=[N+]=[N-])c2cc(Br)c(OC)c(C(=O)OC)c2)cc(Br)c1OC
EC50 (CEM-SS [4]): 1.1 µM | IC50 [1]: 94 µM | CC50 (CCRF-CEM [2]): > 316 µM | TI (CEM-SS [5]): >278

Compound: CCCCCC1OC1(c1cc(Br)c(OC)c(C(=O)OC)c1)c1cc(Br)c(OC)c(C(=O)OC)c1 (configuration not stated)
IC50 [1]: 5.6 µM | CC50 (CCRF-CEM [2]): > 100 µM | EC50 (CEM-SS [3]): Not Active

Compound: CCCCCC=C(c1ccc(OC)c(C(=O)OC)c1)c1ccc(OC)c(C(=O)OC)c1
IC50 [1]: 3.2 µM | CC50 (CCRF-CEM [2]): 14 µM | EC50 (CEM-SS [3]): Not Active

Compound: COC(=O)CCCC=C(c1cc(Cl)c(OC)c(C(=O)OC)c1)c1cc(Cl)c(OC)c(C(=O)OC)c1
EC50 (CEM-SS [6]): 10.8 µM | EC50 (CCRF-CEM [7]): 0.39 µM | EC50 [8]: 2.28 µM | EC50 (CEM-SS [9]): 0.9 µM | EC50 (CEM-SS [10]): > 50 µM | EC50 (CEM-SS [11]): 50 µM | EC50 (CCRF-CEM [12]): > 50 µM | EC50 (CEM-SS [13]): 12 µM | EC50 (CEM-SS [14]): 2.23 µM | IC50 [15]: No inhibition | EC50 (CCRF-CEM [16]): 1.08 µM | EC50 (CCRF-CEM [17]): 0.94 µM | EC50 (Homo sapiens): 0.36 µM | EC50 [18]: 0.43 µM | EC50 (CEM-SS [19]): 3.05 µM | EC50 (CCRF-CEM [20]): 8.08 µM | CC50 (CCRF-CEM [2]): 31.6 µM | EC50 [21]: 0.4 µM | EC50 (CEM-SS [22]): 0.91 µM | EC50 [23]: 1.7 µM | EC50 (CEM-SS [24]): 1.78 µM | EC50 (CEM-SS [25]): > 50 µM | EC50 (CEM-SS [26]): 0.16 µM | EC50 (CCRF-CEM [27]): > 50 µM | EC50 (CEM-SS [28]): 0.84 µM | EC50 [29]: 1.09 µM | EC50 [30]: 1.02 µM | EC50 [31]: 2.2 µM | EC50 (CCRF-CEM [32]): 11.9 µM | EC50 (CCRF-CEM [33]): 10.8 µM | EC50 (CCRF-CEM [34]): > 50 µM | IC50 [35]: No inhibition | EC50 (CEM-SS [36]): 12.7 µM | IC50 [37]: > 100 µM | EC50 (CEM-SS [38]): > 50 µM | EC50 (CCRF-CEM [39]): 15 µM | EC50 (CEM-SS [40]): 0.27 µM | EC50 (CEM-SS [41]): < 0.16 µM | EC50 [42]: 1.04 µM
